# Assays:
# [1] = target: T1, DNA polymerase III PolC-type (Bacillus subtilis (strain 168), UniProt P13267); experiment: Compound was tested for its inhibitory activity against Bacillus subtilis […] using DNA Polymerase assay; IA=Inactive
# Procedure, shortened: (§1)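 B. subtilis DNA polymerase III assayed as a truncated reaction: the nucleotide competing with the inhibitor class (dGTP or dATP) was omitted from the mix.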
# [2] = target: T1, DNA polymerase III PolC-type; experiment: Compound was tested for its inhibitory activity against Bacillus subtilis DNA topoisomerase III using DNA Polymerase assay; procedure, shortened: as §1
# [3] = target: T1, DNA polymerase III PolC-type; experiment: Compound was tested for its inhibitory activity against […] Polymerase III using DNA Polymerase assay; IA=Inactive; procedure, shortened: as §1
# [4] = target: T1, DNA polymerase III PolC-type; experiment: Concentration producing 50% inhibition of Bacillus subtilis DNA polymerase III in the absence of dATP using DNA Polymerase assay; NA=Inactive; procedure, shortened: as §1
# [5] = target: T1, DNA polymerase III PolC-type; experiment: Concentration producing 50% inhibition of Bacillus subtilis DNA polymerase III in the absence of dGTP using DNA Polymerase assay; details: read-out: Ki; procedure, shortened: as §1
# [6] = target: T1, DNA polymerase III PolC-type; experiment: Concentration producing 50% inhibition of Bacillus subtilis […] in the absence using DNA Polymerase assay
# [7] = target: T1, DNA polymerase III PolC-type; experiment: Concentration producing 50% inhibition of Bacillus subtilis DNA polymerase III in the absence of dATP using DNA Polymerase assay; NA= Inactive; procedure, shortened: as §1
# [8] = target: T1, DNA polymerase III PolC-type; experiment: Concentration producing 50% inhibition of Bacillus subtilis […] in the presence of dATP using DNA Polymerase assay
# [9] = target: T1, DNA polymerase III PolC-type; experiment: Concentration producing 50% inhibition of Bacillus subtilis […] in the presence of dGTP using DNA Polymerase assay
# T1 sequence (P13267 whole entry, the tested form may be a part): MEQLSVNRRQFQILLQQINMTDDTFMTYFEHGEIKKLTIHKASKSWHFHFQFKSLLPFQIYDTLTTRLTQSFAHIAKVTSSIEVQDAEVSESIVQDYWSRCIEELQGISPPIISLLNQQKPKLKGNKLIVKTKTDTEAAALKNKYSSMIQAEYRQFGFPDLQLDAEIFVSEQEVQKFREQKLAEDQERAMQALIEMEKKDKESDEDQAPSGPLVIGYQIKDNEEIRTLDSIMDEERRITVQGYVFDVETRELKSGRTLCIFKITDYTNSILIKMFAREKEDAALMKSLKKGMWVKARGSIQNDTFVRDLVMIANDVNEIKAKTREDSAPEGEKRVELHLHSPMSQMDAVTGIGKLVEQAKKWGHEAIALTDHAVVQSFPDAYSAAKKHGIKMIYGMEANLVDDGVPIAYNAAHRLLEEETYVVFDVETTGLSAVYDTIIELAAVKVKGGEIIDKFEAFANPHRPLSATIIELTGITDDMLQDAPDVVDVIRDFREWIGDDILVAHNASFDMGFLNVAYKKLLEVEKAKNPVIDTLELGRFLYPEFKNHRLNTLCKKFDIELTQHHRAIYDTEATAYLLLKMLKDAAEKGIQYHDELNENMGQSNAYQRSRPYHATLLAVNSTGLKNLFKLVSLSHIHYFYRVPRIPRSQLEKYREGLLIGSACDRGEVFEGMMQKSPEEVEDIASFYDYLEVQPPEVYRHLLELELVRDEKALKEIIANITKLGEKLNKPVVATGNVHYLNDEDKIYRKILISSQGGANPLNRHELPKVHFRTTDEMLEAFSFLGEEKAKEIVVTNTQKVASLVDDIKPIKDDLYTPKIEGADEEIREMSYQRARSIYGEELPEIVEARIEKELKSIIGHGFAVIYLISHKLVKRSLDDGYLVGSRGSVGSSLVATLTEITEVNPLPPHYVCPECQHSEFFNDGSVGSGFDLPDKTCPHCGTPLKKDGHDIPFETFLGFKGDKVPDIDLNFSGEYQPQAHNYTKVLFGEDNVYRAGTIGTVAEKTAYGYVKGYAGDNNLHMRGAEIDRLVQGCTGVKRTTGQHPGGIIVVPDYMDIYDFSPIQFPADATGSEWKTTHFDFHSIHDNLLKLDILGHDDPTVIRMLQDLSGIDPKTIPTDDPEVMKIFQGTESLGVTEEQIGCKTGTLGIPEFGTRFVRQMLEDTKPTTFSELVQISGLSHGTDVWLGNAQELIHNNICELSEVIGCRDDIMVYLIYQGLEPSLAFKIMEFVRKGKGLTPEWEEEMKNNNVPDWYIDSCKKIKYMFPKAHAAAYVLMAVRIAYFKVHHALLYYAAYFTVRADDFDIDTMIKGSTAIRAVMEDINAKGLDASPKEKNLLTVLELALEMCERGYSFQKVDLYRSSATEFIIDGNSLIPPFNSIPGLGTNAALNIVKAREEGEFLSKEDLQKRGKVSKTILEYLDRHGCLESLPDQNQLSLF
smiles,measurement,setting,value
Cc1ccc(Nc2nc(O)nc(O)c2N=O)cc1,Ki,[1],Not Active
Nc1nc(Cl)cc(NCc2ccccc2)n1,Ki,[2],17 µM
O=Nc1c(O)nc(O)nc1NCc1ccccc1,Ki,[3],Not Active
Nc1nc(NCc2ccccc2)cc(SCc2ccccc2)n1,Ki,[4],Not Active
O=c1[nH]c(NCc2ccccc2)c(I)c(=O)[nH]1,IC50,[5],9 µM
Oc1nc(O)c(Br)c(NCc2ccccc2)n1,IC50,[5],9 µM
CCc1c(O)nc(O)nc1Nc1ccc(C)cc1,Ki,[4],Not Active
Cc1ccc(Nc2[nH]c(=O)[nH]c(=O)c2C)cc1,IC50,[5],1580 µM
Cc1c(O)nc(O)nc1NCc1ccccc1,Ki,[6],436 µM
CCc1c(O)nc(O)nc1NCc1ccccc1,IC50,[5],2820 µM
Nc1nc(NCc2ccccc2)cc(SCc2ccc(Cl)cc2)n1,Ki,[7],Not Active
Nc1nc(O)cc(NCc2ccccc2)n1,Ki,[8],33 µM
O=c1nc(NCc2ccccc2)[nH]c(=O)[nH]1,IC50,[5],20 µM
Cc1ccc(Nc2nc(=O)[nH]c(=O)[nH]2)cc1,IC50,[5],70 µM
Nc1nc(O)cc(Nc2ccc3c(c2)CCC3)n1,Ki,[8],2 µM
Cc1ccc(Nc2nc(O)nc(O)c2Br)cc1,IC50,[5],14 µM
Oc1cc(Nc2ccc3c(c2)CCC3)nc(O)n1,Ki,[9],0.4 µM
O=c1cc(NCc2ccccc2)[nH]c(=O)[nH]1,Ki,[9],7.5 µM

# Reference: ChEMBL document CHEMBL1123174, “Inhibitors of Bacillus subtilis DNA polymerase III. Influence of modifications in the pyrimidine ring of anilino- and (benzylamino)pyrimidines” (J Med Chem, 1986)
